Measured values taken from ChEMBL document CHEMBL3124806, “Imidazopyridine-fused [1,3]-diazepinones: synthesis and antiproliferative activity” (Eur J Med Chem, 2014).
Calls of active or inactive are those of the source. The rule behind the calls is not given here.

Tests used:
SR = assay: Cytotoxicity against human SR cells after 48 hrs by SRB assay; assay type: functional
Method in brief: (§1)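 NCI-60 five-dose mode on the full human tumour line panel. Concentrations ran from 100 to 0.01 µM with 48 h continuous exposure. Growth was estimated by SRB protein staining against untreated controls, and IC50 values were derived from the dose–response.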

[1] = Cytotoxicity against human UACC257 cells after 48 hrs by SRB assay; assay type: functional; details: UACC-257, 48 h; method in brief: as §1
MDA-MB-435 [2] = assay: Cytotoxicity against human MDA-MB-435 cells at 5 uM after 24 hrs by MTT assay; assay type: functional
Method in brief: (§2)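 MDA-MB-435 cells in DMEM/Ham's F12 (1:1) with 10% FCS, 37 °C, 5% CO2. Time course at a fixed 5 µM, incubated 8, 16, 24 or 48 h. Viability then read by MTT reduction (0.5 mg/mL, 4 h), formazan dissolved in EtOH/DMSO, absorbance at 540 nm, as percent living cells.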

MDA-MB-435 [3] = assay: Cytotoxicity against human MDA-MB-435 cells at 5 uM by MTT assay; assay type: functional, cell-based; details: TDE = time-dependent effect; method in brief: as §2
RXF 393 = assay: Cytotoxicity against human RXF393 cells after 48 hrs by SRB assay; assay type: functional; details: RXF 393, 48 h
Method in brief: (§3)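 NCI-60 five-dose screen: cells exposed continuously for 48 h across 100 to 0.01 µM. Growth or viability estimated by sulforhodamine B protein staining, read spectrophotometrically against untreated controls; IC50 taken from the dose-response.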

PC-3 = assay: Cytotoxicity against human PC3 cells after 48 hrs by SRB assay; assay type: functional; details: PC-3, 48 h; method in brief: as §3
MDA-MB-435 [4] = assay: Cytotoxicity against human MDA-MB-435 cells assessed as cell growth at 10 uM after 48 hrs by MTT assay relative to untreated control; assay type: functional; details: MDA-MB-435, 48 h, read-out: Activity
Method in brief: (§4)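 Melanoma lines grown at 37 °C in humidified 5% CO2: MDA-MB-435 in DMEM/Ham's F12 1:1 with 10% FCS and antibiotics, SK-MEL-2 in RPMI-1640 with 10% FCS. Cells plated 24 h, then exposed 48 h to 100–0.01 µM (dilutions from fresh 100 µM stock in medium). MTT 0.5 mg/mL added for 4 h, crystals dissolved in EtOH/DMSO 1:1, absorbance read at 540 nm. Mean ± SD of three independent experiments.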

DU-145 = assay: Cytotoxicity against human DU145 cells after 48 hrs by SRB assay; assay type: functional; details: DU-145, 48 h
Method in brief: (§5)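 NCI-60 five-dose testing, 100 to 0.01 µM, under a 48 h continuous-exposure protocol. Growth estimated by SRB protein assay, read spectrophotometrically against untreated controls; IC50 derived from the dose-response.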

[5] = biological target: Cyclin-dependent kinase 2 (Homo sapiens) (UniProt P24941); assay: Inhibition of human CDK2 at 10 uM
Method in brief: (§6)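 Kinase selectivity panel of 19 protein tyrosine kinases and 30 serine/threonine kinases, run by a contract lab (CEREP). Each compound was tested at a single dose of 10 μM in duplicate.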

HOP-62 = assay: Cytotoxicity against human HOP62 cells after 48 hrs by SRB assay; assay type: functional; details: HOP-62, 48 h; method in brief: as §5
MDA-MB-435 [6] = assay: Cytotoxicity against human MDA-MB-435 cells after 48 hrs by MTT assay; assay type: functional, cell-based; details: MDA-MB-435, 48 h; method in brief: as §4
CAKI-1 = assay: Cytotoxicity against human Caki1 cells after 48 hrs by SRB assay; assay type: functional; details: CAKI-1, 48 h; method in brief: as §5
UACC-62 = assay: Cytotoxicity against human UACC62 cells after 48 hrs by SRB assay; assay type: functional; details: UACC-62, 48 h; method in brief: as §1
KM12 = assay: Cytotoxicity against human KM12 cells after 48 hrs by SRB assay; assay type: functional; details: KM12, 48 h; method in brief: as §5
HL-60(TB) = assay: Cytotoxicity against human HL-60(TB) cells after 48 hrs by SRB assay; assay type: functional; details: HL-60, 48 h
Method in brief: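 NCI-60 human tumour cell line panel; continuous 48 h exposure to five concentrations from 100 to 0.01 µM. Cell growth was read spectrophotometrically by sulforhodamine B protein staining against untreated controls, and […] was taken from the dose–response.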

OVCAR-8 = assay: Cytotoxicity against human OVCAR8 cells after 48 hrs by SRB assay; assay type: functional; details: OVCAR-8, 48 h; method in brief: as §3
NCI-H23 = assay: Cytotoxicity against human NCI-H23 cells after 48 hrs by SRB assay; assay type: functional; details: NCI-H23, 48 h; method in brief: as §3
MOLT-4 = assay: Cytotoxicity against human MOLT4 cells after 48 hrs by SRB assay; assay type: functional; details: MOLT-4, 48 h; method in brief: as §3
SF-268 = assay: Cytotoxicity against human SF268 cells after 48 hrs by SRB assay; assay type: functional; details: SF-268, 48 h; method in brief: as §3
NCI-H322M = assay: Cytotoxicity against human NCI-H322M cells after 48 hrs by SRB assay; assay type: functional; method in brief: as §3
[7] = Cytotoxicity against human NCI-ADR-RES cells after 48 hrs by SRB assay; assay type: functional; method in brief: as §3
[8] = biological target: Mitogen-activated protein kinase kinase kinase kinase 4 (Homo sapiens) (UniProt O95819); assay: Inhibition of human HGK at 10 uM; method in brief: as §6
[9] = Cytotoxicity against human OVCAR5 cells after 48 hrs by SRB assay; assay type: functional; details: OVCAR-5, 48 h; method in brief: as §3
K562 = assay: Cytotoxicity against human K562 cells after 48 hrs by SRB assay; assay type: functional; details: K562, 48 h; method in brief: as §5
HCC 2998 = assay: Cytotoxicity against human HCC2998 cells after 48 hrs by SRB assay; assay type: functional; details: HCC 2998, 48 h; method in brief: as §5
T47D = assay: Cytotoxicity against human T47D cells after 48 hrs by SRB assay; assay type: functional; method in brief: as §1
SK-MEL-2 = assay: Cytotoxicity against human SK-MEL-2 cells assessed as reduction in cell growth at 1 to 10 uM after 48 hrs by MTT assay relative to untreated control; assay type: functional; parameters: scale not given: the % may be the effect or the level left; method in brief: as §4
[10] = read-out: LC50 (the source's name)

Sequence of Mitogen-activated protein kinase kinase kinase kinase 4 (Homo sapiens) (O95819 2-1239 limits assumed): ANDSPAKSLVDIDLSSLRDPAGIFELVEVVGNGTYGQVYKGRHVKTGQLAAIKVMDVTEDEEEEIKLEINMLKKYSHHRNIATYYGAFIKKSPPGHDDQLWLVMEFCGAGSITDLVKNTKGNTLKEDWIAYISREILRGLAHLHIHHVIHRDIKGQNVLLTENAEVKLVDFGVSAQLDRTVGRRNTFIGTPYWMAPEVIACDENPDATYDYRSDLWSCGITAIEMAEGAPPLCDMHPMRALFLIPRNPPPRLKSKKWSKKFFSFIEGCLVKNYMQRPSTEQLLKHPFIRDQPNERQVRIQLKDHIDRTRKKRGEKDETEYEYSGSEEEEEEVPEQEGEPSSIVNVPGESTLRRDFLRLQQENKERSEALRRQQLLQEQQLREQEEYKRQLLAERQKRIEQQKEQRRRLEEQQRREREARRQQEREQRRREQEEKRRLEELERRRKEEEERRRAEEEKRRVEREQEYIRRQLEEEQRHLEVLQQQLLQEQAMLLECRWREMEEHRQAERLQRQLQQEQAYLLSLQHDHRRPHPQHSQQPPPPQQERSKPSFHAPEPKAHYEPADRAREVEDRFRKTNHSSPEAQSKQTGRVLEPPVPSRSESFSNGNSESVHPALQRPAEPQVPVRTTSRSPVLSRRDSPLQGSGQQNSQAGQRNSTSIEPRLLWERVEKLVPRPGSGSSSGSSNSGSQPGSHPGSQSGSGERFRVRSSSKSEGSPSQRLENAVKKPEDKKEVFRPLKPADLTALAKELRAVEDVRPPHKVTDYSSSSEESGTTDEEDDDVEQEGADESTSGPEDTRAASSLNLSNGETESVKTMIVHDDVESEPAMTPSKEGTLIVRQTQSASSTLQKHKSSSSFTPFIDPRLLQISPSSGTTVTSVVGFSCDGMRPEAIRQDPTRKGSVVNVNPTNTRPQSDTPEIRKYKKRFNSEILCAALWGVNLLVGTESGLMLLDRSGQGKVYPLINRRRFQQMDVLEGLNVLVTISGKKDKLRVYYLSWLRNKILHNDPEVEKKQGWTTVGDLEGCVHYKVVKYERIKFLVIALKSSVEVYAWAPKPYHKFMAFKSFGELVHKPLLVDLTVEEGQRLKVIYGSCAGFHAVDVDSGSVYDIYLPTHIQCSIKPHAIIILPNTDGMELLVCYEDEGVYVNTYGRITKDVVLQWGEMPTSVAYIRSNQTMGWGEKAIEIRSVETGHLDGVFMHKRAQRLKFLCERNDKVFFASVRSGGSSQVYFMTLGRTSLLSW

C[C@@H]1NC(c2ccc(Br)cc2)=Nc2nc3ccccn3c2C1=O
GI50 (SR): 2.42 µM
TGI (SR): > 100 µM
CC50 (SR; [10]): > 100 µM
GI50 [1]: 35.2 µM
TGI [1]: > 100 µM
CC50 [1, 10]: > 100 µM
Activity (MDA-MB-435 [2]): 10%
Activity (MDA-MB-435 [3]): tde
GI50 (RXF 393): 10.2 µM
TGI (RXF 393): 51.8 µM
CC50 (RXF 393; [10]): > 100 µM
GI50 (PC-3): 5.7 µM
TGI (PC-3): > 100 µM
CC50 (PC-3; [10]): > 100 µM
growth at 10 µM (MDA-MB-435 [4]): -15%
GI50 (DU-145): 23.2 µM
TGI (DU-145): > 100 µM
CC50 (DU-145; [10]): > 100 µM
inhibition [5]: inactive
GI50 (HOP-62): 5.75 µM
TGI (HOP-62): > 100 µM
CC50 (HOP-62; [10]): > 100 µM
IC50 (MDA-MB-435 [6]): 1.7 µM
GI50 (CAKI-1): 3.09 µM
TGI (CAKI-1): > 100 µM
CC50 (CAKI-1; [10]): > 100 µM
GI50 (UACC-62): 4.35 µM
TGI (UACC-62): > 100 µM
CC50 (UACC-62; [10]): > 100 µM
GI50 (KM12): 3.39 µM
TGI (KM12): > 100 µM
CC50 (KM12; [10]): > 100 µM
GI50 (HL-60(TB)): 6.49 µM
TGI (HL-60(TB)): > 100 µM
CC50 (HL-60(TB); [10]): > 100 µM
GI50 (OVCAR-8): 17 µM
TGI (OVCAR-8): > 100 µM
CC50 (OVCAR-8; [10]): > 100 µM
GI50 (NCI-H23): 25.4 µM
TGI (NCI-H23): > 100 µM
CC50 (NCI-H23; [10]): > 100 µM
GI50 (MOLT-4): 12.8 µM
TGI (MOLT-4): > 100 µM
CC50 (MOLT-4; [10]): > 100 µM
GI50 (SF-268): 17.2 µM
TGI (SF-268): > 100 µM
CC50 (SF-268; [10]): > 100 µM
GI50 (NCI-H322M): 23.6 µM
TGI (NCI-H322M): > 100 µM
CC50 (NCI-H322M; [10]): > 100 µM
GI50 [7]: 7.45 µM
TGI [7]: > 100 µM
CC50 [7, 10]: > 100 µM
inhibition [8]: 50%
GI50 [9]: 23.5 µM
TGI [9]: > 100 µM
CC50 [9, 10]: > 100 µM
GI50 (K562): 4.13 µM
TGI (K562): > 100 µM
CC50 (K562; [10]): > 100 µM
GI50 (HCC 2998): 21.9 µM
TGI (HCC 2998): > 100 µM
CC50 (HCC 2998; [10]): > 100 µM
GI50 (T47D): 46.2 µM
TGI (T47D): > 100 µM
CC50 (T47D; [10]): > 100 µM

C[C@@H]1NC(c2ccccc2)=Nc2nc3ccccn3c2C1=O
Activity (SK-MEL-2): 20%
